Tests used:
[1] = molecular target: T1, Adenosine receptor A2b (Rattus norvegicus) (UniProt P29276); test: Agonist activity as cAMP production in CHO cells expressing rat Adenosine A2B receptor at 100 uM; assay type: functional, cell-based
T1 sequence (whole entry): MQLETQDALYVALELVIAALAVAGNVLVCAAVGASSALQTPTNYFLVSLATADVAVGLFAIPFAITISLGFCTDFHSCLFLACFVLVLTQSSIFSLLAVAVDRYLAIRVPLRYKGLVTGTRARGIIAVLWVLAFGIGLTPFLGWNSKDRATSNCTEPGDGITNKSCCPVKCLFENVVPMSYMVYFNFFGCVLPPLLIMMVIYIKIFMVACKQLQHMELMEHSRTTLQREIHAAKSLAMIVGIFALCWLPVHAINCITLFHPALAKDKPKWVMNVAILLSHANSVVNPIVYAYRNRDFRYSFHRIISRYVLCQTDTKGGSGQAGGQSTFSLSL
Summary of the method: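 Rat A2B receptor cDNA transfected into CHO cells; agonism read as cAMP production with test compound at 100 µM, given as percentage of NECA-induced activity.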

Rattus norvegicus [2] = organism: Rattus norvegicus; test: Ratio of affinity for A2A and P3LP receptors
Adenosine receptor A3 = molecular target: T2, Adenosine receptor A3 (Rattus norvegicus, UniProt P28647); test: Binding affinity for adenosine A3 receptor in CHO cell membranes using [125I]IB-MECA
T2 sequence (P28647 whole entry): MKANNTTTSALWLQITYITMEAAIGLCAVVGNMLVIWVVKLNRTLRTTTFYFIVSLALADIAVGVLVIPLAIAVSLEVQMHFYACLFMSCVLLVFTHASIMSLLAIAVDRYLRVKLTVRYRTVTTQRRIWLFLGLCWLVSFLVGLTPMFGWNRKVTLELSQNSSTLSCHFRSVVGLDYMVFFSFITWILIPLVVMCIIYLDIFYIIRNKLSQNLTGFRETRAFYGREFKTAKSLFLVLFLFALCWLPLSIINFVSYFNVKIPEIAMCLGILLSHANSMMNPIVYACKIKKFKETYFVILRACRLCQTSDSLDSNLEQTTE

Rattus norvegicus [3] = organism: Rattus norvegicus; test: Ratio of affinity for A1 AND P3LP receptor
Adenosine receptor A1 = molecular target: T3, Adenosine receptor A1 (Rattus norvegicus, UniProt P25099); test: Binding activity against Adenosine A1 receptor from rat brain membranes using [3H]8-cyclopentyl-1,3-dipropylxanthine (DPCPX)
T3 sequence (P25099 whole entry): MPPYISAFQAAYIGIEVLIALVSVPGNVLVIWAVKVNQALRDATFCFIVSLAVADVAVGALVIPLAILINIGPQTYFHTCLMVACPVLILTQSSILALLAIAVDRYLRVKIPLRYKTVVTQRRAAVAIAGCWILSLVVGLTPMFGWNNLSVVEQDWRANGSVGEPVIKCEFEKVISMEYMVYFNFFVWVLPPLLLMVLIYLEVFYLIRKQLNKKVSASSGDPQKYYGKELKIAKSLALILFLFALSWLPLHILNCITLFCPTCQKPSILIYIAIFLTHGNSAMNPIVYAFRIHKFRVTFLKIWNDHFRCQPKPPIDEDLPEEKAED

Rattus norvegicus [4] = organism: Rattus norvegicus; test: Ratio of affinity for A3 and P3LP receptors
Adenosine receptor A2a = Adenosine receptor A2a (Rattus norvegicus, UniProt P30543); test: Binding affinity for Adenosine A2A receptor in rat brain membranes using [3H]CGS-21680; assay type: cell membranes
Sequence of Adenosine receptor A2a (P30543 whole entry): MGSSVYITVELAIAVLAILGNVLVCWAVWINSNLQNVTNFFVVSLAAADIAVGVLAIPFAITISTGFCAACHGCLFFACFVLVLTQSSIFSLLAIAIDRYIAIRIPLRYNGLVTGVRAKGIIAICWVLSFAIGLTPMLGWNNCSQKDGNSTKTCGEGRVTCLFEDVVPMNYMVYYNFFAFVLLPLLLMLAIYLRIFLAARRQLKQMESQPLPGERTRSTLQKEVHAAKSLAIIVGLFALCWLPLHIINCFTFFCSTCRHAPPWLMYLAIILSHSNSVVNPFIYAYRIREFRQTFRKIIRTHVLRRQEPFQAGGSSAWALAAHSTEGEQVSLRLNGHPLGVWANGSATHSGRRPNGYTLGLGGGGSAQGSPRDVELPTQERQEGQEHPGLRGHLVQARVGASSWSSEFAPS

| Structure (SMILES) | Activity [1] | Ratio (Rattus norvegicus [2]) | Ki (Adenosine receptor A3) [nM] | Ratio (Rattus norvegicus [3]) | Ki (Adenosine receptor A1) [nM] | Ratio (Rattus norvegicus [4]) | Ki (Adenosine receptor A2a) [nM] |
| --- | --- | --- | --- | --- | --- | --- | --- |
| CCNC(=O)[C@H]1O[C@@H](n2cnc3c(N)ncnc32)[C@H](O)[C@@H]1O | 100 |  |  |  |  |  |  |
| C#CC(O)[C@H]1O[C@@H](n2cnc3c(N)ncnc32)[C@H](O)[C@@H]1O (some centres not stated) | 10% | 105 | 310000 | 44.9 | 897 | 15500 | 2110 |
| Nc1ncnc2c1ncn2[C@@H]1O[C@H](C(=O)NC2CCCCC2)[C@@H](O)[C@H]1O | 1.9% | 137 | 15100 | 275 | 5020 | 830 | 2500 |
| CCCCCNC(=O)[C@H]1O[C@@H](n2cnc3c(N)ncnc32)[C@H](O)[C@@H]1O | 3.4% | 49.6 | 5560 | 80.2 | 979 | 456 | 605 |

Source: ChEMBL document CHEMBL1134608, “Nucleosides and nucleotides. 200. Reinvestigation of 5'-N-ethylcarboxamidoadenosine derivatives: structure-activity relationships for P(3) purinoceptor-like proteins” (J Med Chem, 2001)
